Assay results from ChEMBL document CHEMBL2203081 (Bioorg Med Chem Lett, 2012).
Activity calls are given as the source filed them. No cut-off for these calls is given here.

What was measured:
[1] = molecular target: Casein kinase I isoform epsilon (Homo sapiens) (UniProt P49674); test: Inhibition of CSNK1E assessed as residual activity at 10 uM relative to control
How it was run: (§1)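 Competition kinase-binding assay (KINOMEscan) across a non-redundant panel of 329 kinases beyond the radiometric panel; residual binding expressed relative to control.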

[2] = molecular target: Serine/threonine-protein kinase Sgk1 (Homo sapiens) (UniProt O00141); test: Inhibition of SGK assessed as residual activity at 10 uM relative to control
[3] = molecular target: Serine/threonine-protein kinase SBK1 (Homo sapiens) (UniProt Q52WX2); test: Inhibition of SBK1 assessed as residual activity at 10 uM relative to control
[4] = molecular target: Calcium/calmodulin-dependent protein kinase type II subunit delta (Homo sapiens) (UniProt Q13557); test: Inhibition of CAMK2D assessed as residual activity at 10 uM relative to control
[5] = molecular target: Serine/threonine-protein kinase PAK 2 (Homo sapiens) (UniProt Q13177); test: Inhibition of PAK2 assessed as residual activity at 1 uM
[6] = molecular target: Inhibitor of nuclear factor kappa-B kinase subunit epsilon (Homo sapiens) (UniProt Q14164); test: Inhibition of IKKe assessed as residual activity at 1 uM
[7] = molecular target: Fibroblast growth factor receptor 1 (Homo sapiens) (UniProt P11362); test: Inhibition of FGF-R1 assessed as residual activity at 1 uM
How it was run: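 Radioactivity-based enzymatic activity assay of the named kinase, run as part of a 131-kinase specificity panel at the National Centre for Protein Kinase Profiling (Dundee). Residual activity was read at the stated single inhibitor concentration.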

[8] = molecular target: Rho-associated protein kinase 2 (Homo sapiens) (UniProt O75116); test: Inhibition of ROCK2 assessed as residual activity at 10 uM relative to control
[9] = molecular target: Tyrosine-protein kinase receptor UFO (Homo sapiens) (UniProt P30530); test: Inhibition of AXL assessed as residual activity at 10 uM relative to control
[10] = molecular target: Activin receptor type-1B (Homo sapiens) (UniProt P36896); test: Inhibition of ACVR1B assessed as residual activity at 10 uM relative to control
Mus musculus = test: Inhibition of LRRK2 in mouse assessed as inhibition of Ser935 autophosphorylation in kidney at 100 mg/kg, ip by immunoblot method; format: functional, organism-based; parameters: dose 100 mg/kg
[11] = molecular target: Serine/threonine-protein kinase 33 (Homo sapiens) (UniProt Q9BYT3); test: Inhibition of STK33 assessed as residual activity at 10 uM
[12] = molecular target: Serine/threonine-protein kinase N2 (Homo sapiens) (UniProt Q16513); test: Inhibition of PRK2 assessed as residual activity at 10 uM
[13] = molecular target: Homeodomain-interacting protein kinase 4 (Homo sapiens) (UniProt Q8NE63); test: Inhibition of HIPK4 assessed as residual activity at 10 uM relative to control
[14] = molecular target: Tyrosine-protein kinase Fer (Homo sapiens) (UniProt P16591); test: Inhibition of FER assessed as residual activity at 10 uM relative to control
[15] = molecular target: Epidermal growth factor receptor (Homo sapiens) (UniProt P04626+P00533+Q15303+P21860); test: Inhibition of EGFR L747-T751del, Sins mutant assessed as residual activity at 10 uM relative to control; format: protein assay; how it was run: as §1
[16] = molecular target: High affinity nerve growth factor receptor (Homo sapiens) (UniProt P04629); test: Inhibition of TrkA assessed as residual activity at 1 uM
[17] = molecular target: T1, Mitogen-activated protein kinase kinase kinase 7 (Homo sapiens) (UniProt O43318); test: Inhibition of TAK1 assessed as residual activity at 1 uM
T1 sequence (whole entry): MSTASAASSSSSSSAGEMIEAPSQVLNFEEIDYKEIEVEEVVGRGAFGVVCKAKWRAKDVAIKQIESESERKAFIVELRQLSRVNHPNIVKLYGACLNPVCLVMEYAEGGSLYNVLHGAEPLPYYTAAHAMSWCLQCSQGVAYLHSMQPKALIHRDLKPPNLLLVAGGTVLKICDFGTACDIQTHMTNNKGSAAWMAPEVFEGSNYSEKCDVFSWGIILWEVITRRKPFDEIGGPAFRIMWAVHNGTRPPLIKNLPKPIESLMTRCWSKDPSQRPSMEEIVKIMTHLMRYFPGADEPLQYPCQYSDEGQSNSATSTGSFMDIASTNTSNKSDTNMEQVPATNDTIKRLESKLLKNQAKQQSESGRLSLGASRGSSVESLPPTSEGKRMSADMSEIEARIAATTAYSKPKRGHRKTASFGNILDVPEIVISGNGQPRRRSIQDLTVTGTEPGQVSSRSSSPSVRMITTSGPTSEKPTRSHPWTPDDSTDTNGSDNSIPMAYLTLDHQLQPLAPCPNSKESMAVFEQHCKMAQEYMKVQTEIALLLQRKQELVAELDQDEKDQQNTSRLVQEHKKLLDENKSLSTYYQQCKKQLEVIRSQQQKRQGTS

[18] = molecular target: Serine/threonine-protein kinase NLK (Homo sapiens) (UniProt Q9UBE8); test: Inhibition of NLK assessed as residual activity at 10 uM relative to control
[19] = molecular target: Serine/threonine-protein kinase 24 (Homo sapiens) (UniProt Q9Y6E0); test: Inhibition of MST3 assessed as residual activity at 10 uM relative to control
[20] = molecular target: Serine/threonine-protein kinase MRCK beta (Homo sapiens) (UniProt Q9Y5S2); test: Inhibition of MRCKB assessed as residual activity at 10 uM relative to control
[21] = molecular target: Mitogen-activated protein kinase kinase kinase 10 (Homo sapiens) (UniProt Q02779); test: Inhibition of MLK2 assessed as residual activity at 10 uM relative to control
[22] = molecular target: MAP kinase-interacting serine/threonine-protein kinase 2 (Homo sapiens) (UniProt Q9HBH9); test: Inhibition of MKNK2 assessed as residual activity at 10 uM relative to control
MAP kinase-interacting serine/threonine-protein kinase 2 (Homo sapiens), sequence (Q9HBH9 whole entry, looked up): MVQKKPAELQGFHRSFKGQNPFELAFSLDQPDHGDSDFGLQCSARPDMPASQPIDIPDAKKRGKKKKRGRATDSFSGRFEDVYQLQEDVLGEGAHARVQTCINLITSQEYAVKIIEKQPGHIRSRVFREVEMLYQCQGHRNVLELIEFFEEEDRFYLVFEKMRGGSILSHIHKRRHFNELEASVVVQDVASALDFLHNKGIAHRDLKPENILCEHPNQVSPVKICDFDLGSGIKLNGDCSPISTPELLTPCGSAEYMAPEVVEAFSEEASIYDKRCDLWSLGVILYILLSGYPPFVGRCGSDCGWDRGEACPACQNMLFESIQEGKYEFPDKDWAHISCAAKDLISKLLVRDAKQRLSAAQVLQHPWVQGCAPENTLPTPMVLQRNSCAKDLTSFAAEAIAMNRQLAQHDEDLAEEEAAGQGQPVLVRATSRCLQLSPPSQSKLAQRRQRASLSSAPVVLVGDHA

Calcium/calmodulin-dependent protein kinase type II subunit delta (Homo sapiens), sequence (Q13557 whole entry): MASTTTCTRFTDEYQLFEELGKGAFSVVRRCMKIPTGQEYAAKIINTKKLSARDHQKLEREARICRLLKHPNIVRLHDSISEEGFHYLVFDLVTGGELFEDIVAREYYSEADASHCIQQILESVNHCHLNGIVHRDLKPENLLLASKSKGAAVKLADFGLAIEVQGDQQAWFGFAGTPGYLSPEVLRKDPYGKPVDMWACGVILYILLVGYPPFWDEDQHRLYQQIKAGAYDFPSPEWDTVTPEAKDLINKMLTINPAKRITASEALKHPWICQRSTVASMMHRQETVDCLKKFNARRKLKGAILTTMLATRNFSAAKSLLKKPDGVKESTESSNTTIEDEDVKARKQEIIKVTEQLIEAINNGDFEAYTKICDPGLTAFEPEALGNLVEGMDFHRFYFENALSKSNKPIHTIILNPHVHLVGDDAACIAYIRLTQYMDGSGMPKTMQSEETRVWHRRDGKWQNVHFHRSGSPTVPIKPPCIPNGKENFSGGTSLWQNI
Serine/threonine-protein kinase N2 (Homo sapiens), sequence (Q16513 whole entry, looked up): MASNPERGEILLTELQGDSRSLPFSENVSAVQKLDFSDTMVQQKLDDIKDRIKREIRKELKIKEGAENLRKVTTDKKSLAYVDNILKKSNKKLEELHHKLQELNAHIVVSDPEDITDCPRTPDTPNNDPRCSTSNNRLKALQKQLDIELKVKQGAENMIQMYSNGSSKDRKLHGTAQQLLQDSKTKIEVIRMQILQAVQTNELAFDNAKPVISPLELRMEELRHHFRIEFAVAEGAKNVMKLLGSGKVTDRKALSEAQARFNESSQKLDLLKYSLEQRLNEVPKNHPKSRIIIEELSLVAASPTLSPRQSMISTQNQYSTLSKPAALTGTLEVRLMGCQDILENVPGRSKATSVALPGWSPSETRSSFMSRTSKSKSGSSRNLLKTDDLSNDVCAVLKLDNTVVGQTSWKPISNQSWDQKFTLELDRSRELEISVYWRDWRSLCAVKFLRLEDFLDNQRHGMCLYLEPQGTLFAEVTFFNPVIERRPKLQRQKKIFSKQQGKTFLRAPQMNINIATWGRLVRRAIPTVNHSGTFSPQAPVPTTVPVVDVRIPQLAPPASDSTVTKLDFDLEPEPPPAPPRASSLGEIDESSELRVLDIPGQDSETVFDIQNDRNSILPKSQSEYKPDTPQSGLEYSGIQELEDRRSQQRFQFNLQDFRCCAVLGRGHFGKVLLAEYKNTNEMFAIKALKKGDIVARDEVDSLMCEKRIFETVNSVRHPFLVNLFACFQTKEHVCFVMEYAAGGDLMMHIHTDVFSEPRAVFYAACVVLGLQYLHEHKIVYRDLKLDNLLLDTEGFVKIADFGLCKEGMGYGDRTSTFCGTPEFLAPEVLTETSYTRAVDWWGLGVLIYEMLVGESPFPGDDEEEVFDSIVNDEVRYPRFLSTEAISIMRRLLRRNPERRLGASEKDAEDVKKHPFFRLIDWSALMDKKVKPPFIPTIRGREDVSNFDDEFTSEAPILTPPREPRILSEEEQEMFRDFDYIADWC
Serine/threonine-protein kinase NLK (Homo sapiens), sequence (Q9UBE8 whole entry): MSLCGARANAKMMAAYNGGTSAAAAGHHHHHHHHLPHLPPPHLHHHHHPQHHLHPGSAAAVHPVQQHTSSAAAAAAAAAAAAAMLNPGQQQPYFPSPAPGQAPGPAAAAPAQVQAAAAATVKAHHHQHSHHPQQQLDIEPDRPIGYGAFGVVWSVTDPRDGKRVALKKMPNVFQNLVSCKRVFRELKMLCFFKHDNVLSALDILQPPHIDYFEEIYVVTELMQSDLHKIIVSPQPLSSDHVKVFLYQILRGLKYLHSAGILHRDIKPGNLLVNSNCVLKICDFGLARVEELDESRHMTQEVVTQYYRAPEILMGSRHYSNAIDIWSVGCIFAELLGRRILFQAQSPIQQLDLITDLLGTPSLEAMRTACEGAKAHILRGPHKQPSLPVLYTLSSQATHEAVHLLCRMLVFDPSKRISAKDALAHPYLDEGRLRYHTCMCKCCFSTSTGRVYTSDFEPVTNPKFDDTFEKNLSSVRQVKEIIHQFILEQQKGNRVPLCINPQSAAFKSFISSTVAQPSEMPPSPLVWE
Fibroblast growth factor receptor 1 (Homo sapiens), sequence (P11362 22-822 limits assumed): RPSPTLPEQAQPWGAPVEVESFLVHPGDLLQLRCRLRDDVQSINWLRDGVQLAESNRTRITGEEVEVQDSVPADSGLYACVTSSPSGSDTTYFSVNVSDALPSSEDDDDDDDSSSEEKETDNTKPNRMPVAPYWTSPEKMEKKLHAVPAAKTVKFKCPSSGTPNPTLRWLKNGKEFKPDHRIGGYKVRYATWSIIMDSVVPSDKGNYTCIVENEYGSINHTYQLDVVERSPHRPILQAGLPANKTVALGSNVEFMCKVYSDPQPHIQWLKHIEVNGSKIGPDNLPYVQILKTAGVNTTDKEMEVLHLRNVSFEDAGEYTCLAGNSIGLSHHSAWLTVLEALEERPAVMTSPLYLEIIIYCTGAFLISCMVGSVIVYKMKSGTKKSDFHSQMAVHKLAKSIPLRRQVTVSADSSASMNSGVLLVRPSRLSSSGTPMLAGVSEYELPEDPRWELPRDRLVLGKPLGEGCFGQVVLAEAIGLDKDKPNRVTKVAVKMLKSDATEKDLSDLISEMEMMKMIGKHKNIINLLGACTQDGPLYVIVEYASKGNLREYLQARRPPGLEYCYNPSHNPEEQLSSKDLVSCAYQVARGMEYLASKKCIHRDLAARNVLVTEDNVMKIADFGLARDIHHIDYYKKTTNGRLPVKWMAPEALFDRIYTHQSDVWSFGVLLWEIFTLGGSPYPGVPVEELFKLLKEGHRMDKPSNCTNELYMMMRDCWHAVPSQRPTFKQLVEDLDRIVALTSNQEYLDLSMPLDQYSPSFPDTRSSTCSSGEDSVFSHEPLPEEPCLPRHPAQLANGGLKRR
Homeodomain-interacting protein kinase 4 (Homo sapiens), sequence (Q8NE63 whole entry): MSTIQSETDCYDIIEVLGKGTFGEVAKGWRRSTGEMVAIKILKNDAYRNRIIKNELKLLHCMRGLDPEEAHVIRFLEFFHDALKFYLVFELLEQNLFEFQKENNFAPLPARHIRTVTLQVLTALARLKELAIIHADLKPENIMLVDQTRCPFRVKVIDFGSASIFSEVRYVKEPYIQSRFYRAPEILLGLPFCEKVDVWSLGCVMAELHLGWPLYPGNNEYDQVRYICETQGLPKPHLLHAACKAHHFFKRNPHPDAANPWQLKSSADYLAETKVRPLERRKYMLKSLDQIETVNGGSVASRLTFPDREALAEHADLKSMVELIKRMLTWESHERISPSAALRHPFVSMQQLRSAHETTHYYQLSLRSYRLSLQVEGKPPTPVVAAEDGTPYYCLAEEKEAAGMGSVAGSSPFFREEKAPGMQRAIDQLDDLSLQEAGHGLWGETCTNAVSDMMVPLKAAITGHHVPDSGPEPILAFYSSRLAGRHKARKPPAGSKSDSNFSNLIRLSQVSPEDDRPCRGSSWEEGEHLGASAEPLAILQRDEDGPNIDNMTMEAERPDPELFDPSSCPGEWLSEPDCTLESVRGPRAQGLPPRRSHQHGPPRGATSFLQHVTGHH
Mitogen-activated protein kinase kinase kinase 10 (Homo sapiens), sequence (Q02779 whole entry, looked up): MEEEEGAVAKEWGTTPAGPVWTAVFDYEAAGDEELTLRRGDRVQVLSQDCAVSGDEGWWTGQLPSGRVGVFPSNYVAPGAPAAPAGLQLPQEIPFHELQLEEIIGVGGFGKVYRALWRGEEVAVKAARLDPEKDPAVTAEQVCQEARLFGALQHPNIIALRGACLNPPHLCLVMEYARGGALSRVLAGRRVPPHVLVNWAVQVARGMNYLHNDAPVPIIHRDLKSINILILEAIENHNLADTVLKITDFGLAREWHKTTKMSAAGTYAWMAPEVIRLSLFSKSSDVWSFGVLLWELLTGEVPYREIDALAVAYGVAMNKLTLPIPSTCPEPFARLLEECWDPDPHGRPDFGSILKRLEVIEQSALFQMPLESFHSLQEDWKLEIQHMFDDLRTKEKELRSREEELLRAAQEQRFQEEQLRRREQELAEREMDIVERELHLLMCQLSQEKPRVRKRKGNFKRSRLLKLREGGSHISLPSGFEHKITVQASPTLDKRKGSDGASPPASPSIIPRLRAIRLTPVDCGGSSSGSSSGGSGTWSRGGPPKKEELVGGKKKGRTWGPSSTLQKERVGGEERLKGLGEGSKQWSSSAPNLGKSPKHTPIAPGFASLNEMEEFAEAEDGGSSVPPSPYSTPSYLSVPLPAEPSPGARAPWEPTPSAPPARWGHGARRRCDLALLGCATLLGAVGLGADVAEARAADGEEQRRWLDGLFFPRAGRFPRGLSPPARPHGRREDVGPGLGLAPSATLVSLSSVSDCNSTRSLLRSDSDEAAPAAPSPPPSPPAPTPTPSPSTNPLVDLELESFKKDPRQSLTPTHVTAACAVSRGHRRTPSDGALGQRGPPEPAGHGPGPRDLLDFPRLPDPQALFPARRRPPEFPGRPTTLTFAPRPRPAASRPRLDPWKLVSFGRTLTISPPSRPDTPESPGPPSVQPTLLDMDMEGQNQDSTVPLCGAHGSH

## O=C(Nc1cccnc1)c1cc(-c2ccnc(F)c2)ccc1OCc1ccccc1
[1]
  Activity: 31%
[2]
  Activity: 33%
[3]
  Activity: 46%
[4]
  Activity: 64%
[5]
  Activity: 116%
[6]
  Activity: 106%
[7]
  Activity: 110%
[8]
  Activity: 47%
[9]
  Activity: 46%
[10]
  Activity: 43%
Mus musculus
  inhibition: Active
[11]
  Activity: 56%
[12]
  Activity: 79%
[13]
  Activity: 80%
[14]
  Activity: 67%
[15]
  Activity: 69%
[16]
  Activity: 80%
[17]
  Activity: 108%
[18]
  Activity: 65%
[19]
  Activity: 63%
[20]
  Activity: 59%
[21]
  Activity: 77%
[22]
  Activity: 52%
